Converted amounts (≈) assume the structure as drawn.
Tests used:
Format in all cases: functional
Bacillus cereus = experiment: Antibacterial activity against Bacillus cereus ATCC 10876 assessed as growth inhibition after 18 hr by CLSI broth microdilution method; settings: ATCC 10876, 18 h
Summary of the method: (§1)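 Inoculum: 0.5 McFarland suspension (150 × 10^6 CFU/mL) in sterile 0.85 % NaCl, 2 μL into 198 μL Mueller–Hinton broth. Compound stocks in DMSO; twofold dilutions, final 0.24–1,000 μg/mL. Incubated 35 °C, 18 h; OD600 read. MIC taken as lowest concentration with no visible growth. Controls: compound-free broth with DMSO, and bacteria-free compound blanks.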

Staphylococcus aureus [1] = experiment: Antibacterial activity against Staphylococcus aureus ATCC 25923 assessed as growth inhibition after 18 hr by CLSI broth microdilution method; settings: ATCC 25923, 18 h; summary of the method: as §1
Micrococcus luteus = experiment: Antibacterial activity against Micrococcus luteus ATCC 10240 assessed as growth inhibition after 18 hr by CLSI broth microdilution method; settings: ATCC 10240, 18 h; summary of the method: as §1
Staphylococcus aureus [2] = experiment: Antibacterial activity against Staphylococcus aureus ATCC 6538 assessed as growth inhibition after 18 hr by CLSI broth microdilution method; settings: ATCC 6538, 18 h; summary of the method: as §1
[3] = test system: Staphylococcus epidermidis; experiment: Antibacterial activity against Staphylococcus epidermidis ATCC 12228 assessed as growth inhibition after 18 hr by CLSI broth microdilution method; settings: ATCC 12228, 18 h; summary of the method: as §1
Bacillus spizizenii = experiment: Antibacterial activity against Bacillus subtilis subsp. spizizenii ATCC 6633 assessed as growth inhibition after 18 hr by CLSI broth microdilution method; settings: ATCC 6633, 18 h; summary of the method: as §1

MIC (Bacillus cereus) | MIC (Staphylococcus aureus [1]) | MIC (Micrococcus luteus) | MIC (Staphylococcus aureus [2]) | MIC [3] | MIC (Bacillus spizizenii) | SMILES
500 µg/mL (≈ 1060 µM) | 1000 µg/mL (≈ 2120 µM) | > 1000 µg/mL | > 1000 µg/mL | > 1000 µg/mL | > 1000 µg/mL | COc1ccc(-n2c(S)nnc2CSc2nnc(-c3ccccc3)n2-c2ccccc2)cc1
500 µg/mL (≈ 1130 µM) | 1000 µg/mL (≈ 2260 µM) | > 1000 µg/mL | > 1000 µg/mL | > 1000 µg/mL | > 1000 µg/mL | Sc1nnc(CSc2nnc(-c3ccccc3)n2-c2ccccc2)n1-c1ccccc1
1000 µg/mL (≈ 2140 µM) | > 1000 µg/mL | 1000 µg/mL (≈ 2140 µM) | > 1000 µg/mL | > 1000 µg/mL | 1000 µg/mL (≈ 2140 µM) | O=C(CSc1nnc(-c2ccccc2)n1-c1ccccc1)NNC(=S)NC1CCCCC1
1000 µg/mL (≈ 1980 µM) | 500 µg/mL (≈ 991 µM) | 1000 µg/mL (≈ 1980 µM) | 1000 µg/mL (≈ 1980 µM) | 500 µg/mL (≈ 991 µM) | 500 µg/mL (≈ 991 µM) | COc1ccc(CNC(=S)NNC(=O)CSc2nnc(-c3ccccc3)n2-c2ccccc2)cc1
500 µg/mL (≈ 1100 µM) | > 1000 µg/mL | 1000 µg/mL (≈ 2190 µM) | > 1000 µg/mL | 1000 µg/mL (≈ 2190 µM) | 500 µg/mL (≈ 1100 µM) | CCOC(=O)NC(=S)NNC(=O)CSc1nnc(-c2ccccc2)n1-c1ccccc1
125 µg/mL (≈ 256 µM) | 31.2 µg/mL (≈ 64 µM) | 125 µg/mL (≈ 256 µM) | 250 µg/mL (≈ 512 µM) | 125 µg/mL (≈ 256 µM) | 250 µg/mL (≈ 512 µM) | O=C(CSc1nnc(-c2ccccc2)n1-c1ccccc1)NNC(=S)NC(=O)c1ccccc1
1000 µg/mL (≈ 2460 µM) | 1000 µg/mL (≈ 2460 µM) | 1000 µg/mL (≈ 2460 µM) | 1000 µg/mL (≈ 2460 µM) | 1000 µg/mL (≈ 2460 µM) | 1000 µg/mL (≈ 2460 µM) | C=CCn1c(CSc2nnc(-c3ccccc3)n2-c2ccccc2)n[nH]c1=S
1000 µg/mL (≈ 2230 µM) | 500 µg/mL (≈ 1110 µM) | 250 µg/mL (≈ 557 µM) | 250 µg/mL (≈ 557 µM) | 500 µg/mL (≈ 1110 µM) | 500 µg/mL (≈ 1110 µM) | S=c1[nH]nc(CSc2nnc(-c3ccccc3)n2-c2ccccc2)n1C1CCCCC1
> 1000 µg/mL | 1000 µg/mL (≈ 2190 µM) | 1000 µg/mL (≈ 2190 µM) | 1000 µg/mL (≈ 2190 µM) | 1000 µg/mL (≈ 2190 µM) | > 1000 µg/mL | S=c1[nH]nc(CSc2nnc(-c3ccccc3)n2-c2ccccc2)n1Cc1ccccc1
> 1000 µg/mL | > 1000 µg/mL | > 1000 µg/mL | 1000 µg/mL (≈ 2050 µM) | > 1000 µg/mL | > 1000 µg/mL | COc1ccc(Cn2c(CSc3nnc(-c4ccccc4)n3-c3ccccc3)n[nH]c2=S)cc1
– | 250 µg/mL (≈ 548 µM) | 125 µg/mL (≈ 274 µM) | – | 500 µg/mL (≈ 1100 µM) | 15.6 µg/mL (≈ 34.2 µM) | c1ccc(CNc2nnc(CSc3nnc(-c4ccccc4)n3-c3ccccc3)s2)cc1
62.5 µg/mL (≈ 147 µM) | 0.49 µg/mL (≈ 1.15 µM) | 0.49 µg/mL (≈ 1.15 µM) | 1.95 µg/mL (≈ 4.59 µM) | 0.24 µg/mL (≈ 0.566 µM) | 0.49 µg/mL (≈ 1.15 µM) | CO/N=C(\C(=O)N[C@@H]1C(=O)N2C(C(=O)O)=C(COC(N)=O)CS[C@H]12)c1ccco1 [CEFUROXIME]
